Key:
[1] = system: Mus musculus; assay: Antimescaline activity in the mouse (administered po); assay type: functional
Outline: (§1)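 In mice, antagonism of mescaline-induced effects was tested after oral administration. Potency is an ED50 in mg/kg, calculated as free base weight.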

[2] = system: Mus musculus; assay: Inhibition of mescaline effects in mice following p.o. administration.; assay type: functional; conditions: po; outline: as §1
[3] = system: Rattus norvegicus; assay: In vivo 5-HT2 antagonism of 5-HTP-induced head twitch in rat; assay type: functional
Outline: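 Rats given 5-hydroxytryptophan (5HTP) to induce head twitches, a read-out of in vivo 5HT2 antagonism; compounds given orally (po); ED50 in mg/kg as free base weight; values averaged from three measurements, some single measurements.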

[4] = species: Mus musculus; assay: Ability to block the aggressive behavior caused by prolonged isolation in mouse; assay type: functional
Outline: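 Mice made aggressive by prolonged isolation; compounds dosed orally (po); blocking of aggressive behaviour scored and ED50 derived in mg/kg, expressed as free base weight; values averaged from three measurements, some single measurements.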

[5] = target: Sigma non-opioid intracellular receptor 1 (Cavia porcellus) (UniProt Q60492); assay: Binding affinity for sigma receptor of guinea pig whole brain using [3H]-SKF- 100047 radioligand
Sigma non-opioid intracellular receptor 1 (Cavia porcellus), sequence (Q60492 whole entry, looked up): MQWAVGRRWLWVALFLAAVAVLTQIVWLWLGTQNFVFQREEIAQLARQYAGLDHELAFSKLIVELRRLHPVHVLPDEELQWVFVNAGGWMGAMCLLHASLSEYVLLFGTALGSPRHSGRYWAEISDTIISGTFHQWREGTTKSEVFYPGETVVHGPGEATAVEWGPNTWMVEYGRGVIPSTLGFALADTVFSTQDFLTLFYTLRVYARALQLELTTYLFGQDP

[6] = system: Mus musculus; assay: Ability to block the aggressive behavior caused by prolonged isolation in mouse (administered po); assay type: functional
Outline: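 Mice were made aggressive by prolonged isolation. The compound was given orally, and blockade of the aggressive behavior was scored. ED50 is in mg/kg, expressed as free base weight.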

[7] = system: Rattus norvegicus; assay: In vivo antagonism of compound determined by the ability to inhibit 5-HTP-induced head twitch in rat (administered po); assay type: functional
Outline: (§2)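 In rats, head twitches were induced with 5-hydroxytryptophan as an in vivo read-out of 5HT2 antagonism. The compound was dosed po, and inhibition of twitching gave an ED50 (mg/kg, free base weight).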

[8] = system: Rattus norvegicus; assay: In vivo activity of 5-HTP-induced head twitch in rat as a measure of 5-HT2 antagonism; assay type: functional; outline: as §2

Row | Compound | ED50 [1] [mg/kg] | ED50 [2] [mg/kg] | other results
1 | O=C1c2ccc(F)cc2CCC1C1CCN(CCc2ccccc2)CC1 (configuration not stated) | 1.9 | – | –
2 | Cl.O=C1c2ccc(Cl)cc2CCC1C1CCN(CCc2ccccc2)CC1 (configuration not stated) | – | 5.4 | –
3 | Cl.O=C(CCCN1CCC2(CCc3ccccc3C2=O)CC1)c1ccc(F)cc1 | – | 0.65 | –
4 | COc1ccc2c(c1)CCC(C1CCN(CCc3ccccc3)CC1)C2=O (configuration not stated) | – | 6.5 | –
5 | Br.O=C1c2ccccc2CCC1C1CCN(CCc2ccccc2)CC1 (configuration not stated) | 6.4 | – | –
6 | Cl.O=C1c2ccccc2CCC1C1CCN(Cc2ccccc2)CC1 (configuration not stated) | – | 4.5 | –
7 | CC(C)(C)c1ccc(CN2CCC3(CCc4ccccc4C3=O)CC2)cc1.Cl | – | > 10 | –
8 | CN1CCC2(CCc3ccccc3C2=O)CC1.Cl | – | > 10 | –
9 | O=C1CCc2ccccc2C12CCN(CCc1ccccc1)CC2 | – | > 30 | –
10 | Cl.O=C1c2ccccc2CCC1C1CCN(Cc2ccc(C(F)(F)F)cc2)CC1 (configuration not stated) | > 10 | – | –
11 | Cl.O=C1c2ccccc2CCC1C1CCN(Cc2ccc(F)cc2)CC1 (configuration not stated) | 10 | – | –
12 | Cl.O=C1c2ccccc2CCC12CCN(Cc1ccc([N+](=O)[O-])cc1)CC2 | – | > 10 | –
13 | CC(C)(C)c1ccc(CN2CCC(C3CCc4ccccc4C3=O)CC2)cc1 (configuration not stated) | > 10 | – | –
14 | Cl.O=C1c2ccccc2CCC12CCN(CCc1ccccc1)CC2 | – | 10 | ED50 [3]: 10 mg/kg; ED50 [4]: 30 mg/kg
15 | O=C(O)CC(O)C(=O)O.O=C1c2ccccc2CCC12CCN(Cc1ccc3ccccc3c1)CC2 | – | > 10 | –
16 | Br.CC(C1CC1)N1CCC(C2CCc3ccccc3C2=O)CC1 (configuration not stated) | > 30 | – | –

Row | Compound | ED50 [1] [mg/kg] | ED50 [2] [mg/kg] | other results
17 | C[C@@H]1CN(CCCn2c3ccccc3c3ccccc32)C[C@H](C)N1 [RIMCAZOLE] | 22 | – | ED50 [4]: 48 mg/kg
18 | Br.O=C(CC1CCN(CC2CC2)CC1)c1ccc(F)cc1 | 0.35 | – | ED50 [3]: 1.8 mg/kg; ED50 [4]: 1.9 mg/kg; Ki [5]: 0.01 µM
19 | Cl.O=C1c2ccccc2CCC12CCN(CC1CCCCC1)CC2 | – | > 10 | –
20 | O=C1c2ccc(F)cc2CCC1C1CCN(Cc2ccccc2)CC1 (configuration not stated) | – | > 10 | –
21 | O=C(O)/C=C/C(=O)O.O=C1c2c(F)cc(F)cc2CCC12CCN(CCc1ccccc1)CC2 | – | > 10 | –
22 | Cl.O=C1c2ccccc2CCC12CCN(Cc1ccc(F)cc1)CC2 | > 10 | – | –
23 | COc1ccc(CN2CCC3(CCc4ccccc4C3=O)CC2)cc1.Cl | > 10 | – | –
24 | Cl.O=C1c2cccc(F)c2CCC1C1CCN(CCc2ccccc2)CC1 (configuration not stated) | – | 6.8 | –
25 | c1ccc(CN2CCC3(CCCc4ccccc43)CC2)cc1 | > 30 | – | ED50 [6]: > 30 mg/kg; ED50 [7]: > 30 mg/kg
26 | OC1CCc2ccccc2C12CCN(CCc1ccccc1)CC2 (configuration not stated) | – | > 30 | –
27 | Cl.OC1c2ccccc2CCC12CCN(CCc1ccccc1)CC2 (configuration not stated) | – | 0.064 | ED50 [8]: 0.07 mg/kg; ED50 [4]: 10 mg/kg
28 | O=C1c2ccc(Cl)cc2CCC12CCN(CCc1ccccc1)CC2 | – | 10 | –
29 | Cc1ccc(CN2CCC(C3CCc4ccccc4C3=O)CC2)cc1.O (configuration not stated) | – | > 10 | –
30 | O=C(O)CC(O)C(=O)O.O=C1c2ccccc2CCC12CCN(Cc1ccc(C(F)(F)F)cc1)CC2 | > 10 | – | –
31 | Br.O=C1c2ccccc2CCC1C1CCN(CC2CC2)CC1 (configuration not stated) | – | > 10 | –
32 | Cl.O=C1c2ccccc2CCC12CCN(Cc1ccccc1)CC2 | – | > 10 | –

From ChEMBL document CHEMBL1127316, “Piperidinyltetralin sigma ligands” (J Med Chem, 1994)
